Screening data deposited in PubChem by several laboratories.
CSN inh: blocks human CSN-mediated cullin deneddylation; Q92905; Purified CSN, SCF-Nedd8-OG deneddylation, fluorescence polarization; inhibition, % at 12.5 µM; 360,000 compounds, 0.38% hits;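 active means pattern-corrected inhibition above about 35%, with an unprinted fluorescence ratio check between 0.5 and 1.5, limit read from the data, passing the limit was not always enough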
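Test system: purified human Csn5 enzyme expressed in HEK293T cells. Amount: 0.24 nM enzyme. Reagent: SCFSkp2-Nedd8OG substrate at 10 nM final. Schedule: 90 min incubation of compound, enzyme and substrate at room temperature. Detection: fluorescence polarization. Read-out: % inhibition of substrate cleavage by Csn5.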
HNF4A DNA FP: change in binding of human HNF4 alpha to DNA; HNF4a-FITC DNA binding, fluorescence polarization, 1 h; activity change, % at 10 µM; 360,000 compounds, 0.3% hits; AID 1224865; in the data active means activity change above about 30%, passing the limit was not always enough
Target sequence (P41235 whole entry, looked up): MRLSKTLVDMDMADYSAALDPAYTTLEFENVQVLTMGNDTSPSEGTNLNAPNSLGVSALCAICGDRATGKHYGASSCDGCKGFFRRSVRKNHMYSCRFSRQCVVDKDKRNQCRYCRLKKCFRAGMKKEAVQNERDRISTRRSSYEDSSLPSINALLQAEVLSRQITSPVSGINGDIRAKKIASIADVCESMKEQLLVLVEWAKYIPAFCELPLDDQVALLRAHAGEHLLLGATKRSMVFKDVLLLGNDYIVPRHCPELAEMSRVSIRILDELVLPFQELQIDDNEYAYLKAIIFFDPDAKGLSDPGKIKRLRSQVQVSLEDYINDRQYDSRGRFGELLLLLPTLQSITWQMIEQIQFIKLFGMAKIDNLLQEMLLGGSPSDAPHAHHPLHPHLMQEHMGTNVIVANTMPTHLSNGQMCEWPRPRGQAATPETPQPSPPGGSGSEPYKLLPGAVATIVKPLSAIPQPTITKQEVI
IDE act: boosts human insulin-degrading enzyme activity in HEK cells; 340,000 compounds, 0.073% hits; activation, % at 5.96 µM; AID 493087; P14735; FAbeta-B cleavage, fluorescence polarization; 0% vehicle, 100% cell-free pure enzyme wells;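 active means activation above the mean of all tested compounds plus 3 SD, set per screening campaign, cut at about 17% in these data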
TPT1 inh: inhibitors of Candida albicans tRNA 2'-phosphotransferase TPT1; recombinant caTPT1, FP RNA substrate dephosphorylation; inhibition, % at 5 µM; 300,000 compounds, 0.81% hits;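 active means inhibition above the mean of all tested compounds plus 3 SD, set per screening campaign, cut at about 24% in these data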
TbMetRS inhib: blocks T. brucei methionyl-tRNA synthetase activity. purified T. brucei MetRS, ATP depletion, Kinase-Glo luminescence. inhibition, % at 11.9 µM. 360,000 compounds, 0.4% hits. AID 624268;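 active means inhibition above a per-plate cutoff of the control wells' mean inhibition plus 3 SD, cut at about 5.5% in these data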
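Test system: purified T. brucei MetRS enzyme. Also added: ATP, methionine and E. coli bulk tRNA substrates. Compound: 11.9 µM single point. Schedule: 15 min enzyme-compound preincubation, 2 h reaction, 10 min detection, 25 °C. Signal: luciferase luminescence of residual ATP, Kinase-Glo. Evaluation: percent inhibition versus plate control medians. Controls: DMSO wells, low control.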
IDE cell inh: cellular human IDE inhibition. HEK cells, FAbetaB cleavage, fluorescence polarization. inhibition, % at 5.59 µM. 320,000 compounds, 0.41% hits;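 active means percent inhibition above the average of all tested compounds plus 3 SD, set per screening campaign, cut at about 16% in these data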;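 further: IDE supplied by intact live HEK cells; FP after avidin binding of uncleaved biotin substrate so inhibition keeps polarization high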
TbMetRS confirm: Trypanosoma brucei MetRS inhibition confirmed; shares compounds with TbMetRS inhib; T. brucei MetRS enzyme, luminescence (ATP depletion); inhibition, % at 11.9 µM; 1,400 compounds, 93% hits; AID 624412; in the data active means inhibition above about 7%
Jurkat cytotox: counter-screen for T. brucei MetRS inhibitors: Jurkat cell cytotoxicity; shares compounds with TbMetRS inhib; Jurkat cells viability, ATP luminescence; inhibition, % at 8.3 µM; 1,400 compounds, 12% hits; AID 624413; in the data active means inhibition above about 15%
Tb MetRS inh FP: T. brucei MetRS inhibition, orthogonal assay | 1,400 compounds, 44% hits | shares compounds with TbMetRS inhib | purified T. brucei MetRS, fluorescence polarization | inhibition, % at 11.9 µM; in the data active means inhibition above about 17%
Each line names hits and unclear results; the compound was inactive in the other large screens (follow-up assays come after a bar, where shown). An excerpt weighted towards active compounds, which were near 1.7% of everything screened.

COc1ccc(/C=C/C(=O)NCCN=C2NS(=O)(=O)c3ccccc32)cc1	none
OC(c1cc(Cl)cc(Cl)c1)c1ncc(-c2cccc(F)c2)[nH]1 (stereo not given)	TbMetRS inhib 41.5 (no result: IDE act, TPT1 inh, IDE cell inh) | TbMetRS confirm 77.5 | Jurkat cytotox inactive | Tb MetRS inh FP 55.1
CCCc1nc(SCC(=O)Nc2nc3c(s2)CCCC3)c2ccccc2n1	none
OC(c1cc(F)cc(Cl)c1)c1ncc(-c2ccccc2C(F)(F)F)[nH]1 (stereo not given)	TbMetRS inhib 25.7 (no result: IDE act, TPT1 inh, IDE cell inh) | TbMetRS confirm 48.0 | Jurkat cytotox 81.1 | Tb MetRS inh FP 23.4
O=C(Nc1ccc(Cl)c(Cl)c1)Nc1cc(S(=O)(=O)N2CCOCC2)ccc1N1CCCC1	TbMetRS inhib 8.0 | TbMetRS confirm 15.8 | Jurkat cytotox inactive | Tb MetRS inh FP inactive
COc1ccc2[nH]cc(C(=O)CN3CCN(C(=O)c4ccco4)CC3)c2c1	TbMetRS inhib 6.4 | TbMetRS confirm inactive | Jurkat cytotox inactive | Tb MetRS inh FP inactive
CC(=O)OC[C@]1(OC(C)=O)C[C@@]23CC[C@H]4[C@@](C)(CCC[C@@]4(C)C(=O)O)[C@@H]2CC[C@@H]1C3	none
CCOC(=O)C1C(C(=O)Nc2cccc(C(F)(F)F)c2)C1C(=O)NC(C)C (stereo not given)	none
COc1ccccc1NS(=O)(=O)c1cccc(NC(=O)Nc2cccc(Cl)c2)c1	TbMetRS inhib 31.1 | TbMetRS confirm 41.1 | Jurkat cytotox inactive | Tb MetRS inh FP 71.9
CCOC(=O)c1[nH]c(C)c(C(=O)Nc2ccc(C)c(F)c2)c1C	none
O=C(O)c1ccc(-c2sc(Nc3ccccc3)n[n+]2-c2ccc(F)cc2)cc1	none
CC(Oc1ccccc1)C(=O)N1CCN=C1SCc1ccc(F)cc1 (stereo not given)	none
COc1ccc(CNc2cccnc2Cl)cc1	none (no result: IDE act, TPT1 inh, IDE cell inh)
COc1cc2[nH]c3c(Cl)ncnc3c2cc1OC	none
COc1ccc(S(=O)(=O)NC(=O)C2(C)CCN2C(=O)C2CC2)cc1 (stereo not given)	TbMetRS inhib 11 (no result: IDE act, TPT1 inh, IDE cell inh) | TbMetRS confirm 5.8 | Jurkat cytotox inactive | Tb MetRS inh FP inactive
O=C(OCc1cn([C@@H]2CN(C(=O)C3CCCCC3)[C@@H](c3ccc(Cl)cc3)C[C@H]2O)nn1)c1ccccc1	none (no result: IDE act, TPT1 inh, IDE cell inh)
O=C1CCC(=O)N1OCCCOc1ccc(Br)cc1Cl	TbMetRS inhib 7.0 (no result: TPT1 inh, IDE cell inh) | TbMetRS confirm 14.8 | Jurkat cytotox inactive | Tb MetRS inh FP 32.8
COc1ccc(CSCCNC(=S)Nc2ccccc2)cc1Cl	TbMetRS inhib 27.9 | TbMetRS confirm 41.2 | Jurkat cytotox inactive | Tb MetRS inh FP 21.6
Cc1ccc(CNC(=O)CC2(CC3=NS(=O)(=O)c4ccccc4N3)CCCC2)cc1	none
S=C(NCCSCc1ccc(Cl)c(Cl)c1)Nc1ccccc1	TbMetRS inhib 41.2 | TbMetRS confirm 56.7 | Jurkat cytotox inactive | Tb MetRS inh FP 40.9
Cc1[nH]c(C)c(S(=O)(=O)Nc2cccc(Cl)c2C)c1C(=O)N1CCCCC1	TbMetRS inhib 24 | TbMetRS confirm 41 | Jurkat cytotox inactive | Tb MetRS inh FP 20
Nc1cccc2c1C(=O)N(C(=O)c1ccco1)C2=O	none
Cc1cc(NC(=O)c2cc(-c3ccccn3)nc3ccccc23)no1	none
O=C(Nc1ccccc1)Nc1nnc(CSCc2ccccc2Cl)s1	TbMetRS inhib 12 | TbMetRS confirm 61 | Jurkat cytotox inactive | Tb MetRS inh FP 55
